According to ChEMBL document CHEMBL3244284, “(2-Carboxy-1,4-dihydro-4-oxoquinolyl)oxamic acids and (2-carboxy-1,4-dihydro-4-oxobenzo[h]quinolyl)oxamic acids as antiallergy agents” (1977):

Species on record: Rattus norvegicus
Assay: Antiallergic activity in Sprague-Dawley rat assessed as inhibition of egg albumin/ Hemophilus pertussis antibody-induced passive cutaneous anaphylaxis (PCA) reaction
Format: functional
Conditions: read-out: ID50 (the source's name)
How it was run: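 Rats immunized ip with 0.5 mg egg albumin plus 0.5 cm3 heat-killed H. pertussis vaccine; serum collected at 18-20 days. Five 0.1-ml serum dilutions given intradermally on shaved back of 200-g rats. At 72 h, iv challenge with 4 mg EA plus 0.5% Evans blue; compound in THAM solution iv at challenge. Inhibition of spot count versus untreated; ID50 from 3-4 doses, six rats each.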

In order of falling ED50:
1. O=C(O)C(=O)Nc1ccc2[nH]c(C(=O)O)cc(=O)c2c1  7 mg/kg
2. O=C([O-])c1cc(=O)c2c(OCC(O)COc3cccc4oc(C(=O)[O-])cc(=O)c34)cccc2o1.[Na+].[Na+] [CROMOLYN SODIUM]  2.5 mg/kg
3. COc1ccc(NC(=O)C(=O)O)c2c(=O)cc(C(=O)O)[nH]c12  0.7 mg/kg
4. O=C(O)C(=O)Nc1cc2c(=O)cc(C(=O)O)[nH]c2c2ccccc12  0.5 mg/kg
5. Cc1ccc(NC(=O)C(=O)O)c2c(=O)cc(C(=O)O)[nH]c12  0.4 mg/kg
6. O=C(O)C(=O)Nc1ccc(Cl)c2[nH]c(C(=O)O)cc(=O)c12  0.3 mg/kg
7. O=C(O)C(=O)Nc1cccc2c1ccc1c(=O)cc(C(=O)O)[nH]c12  0.1 mg/kg
8. Cc1cc(NC(=O)C(=O)O)cc2c(=O)cc(C(=O)O)[nH]c12  0.1 mg/kg
9. Cc1c(NC(=O)C(=O)O)ccc2c(=O)cc(C(=O)O)[nH]c12  0.1 mg/kg

Species on record: Rattus norvegicus
Assay: Ratio of disodium cromoglycate ID50 to compound ID50 for antiallergic activity in Sprague-Dawley rat by passive cutaneous anaphylaxis (PCA) reaction
Format: functional
Conditions: not given

In order of rising Ratio:
1. O=C(O)C(=O)Nc1cccc2c1ccc1c(=O)cc(C(=O)O)[nH]c12  25
2. Cc1cc(NC(=O)C(=O)O)cc2c(=O)cc(C(=O)O)[nH]c12  25
3. Cc1c(NC(=O)C(=O)O)ccc2c(=O)cc(C(=O)O)[nH]c12  25
